pIC50: −log10 of the molar value.
Key:
RAW264.7 = assay: Antiinflammatory activity in mouse RAW264.7 cells assessed as inhibition of LPS-induced nitric oxide production preincubated for 1 hr followed by LPS stimulation and measured after 24 hrs by Griess reagent based assay; assay type: functional, cell-based
[1] = Cytotoxicity against mouse RAW264.7 cells assessed as cell survival at 100 uM after 24 hrs by MTT assay relative to control; assay type: cell-based; details: read-out: Activity
How it was run: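 RAW264.7 seeded 5 × 10^3/well for 24 h at 37 °C, 5% CO2. Samples dissolved in DMSO and diluted in DMEM to final 100 μM with 1% DMSO; 1% DMSO as solvent control, cell-free medium as blank. After 24 h, MTT added for 4 h; medium removed, formazan dissolved in DMSO, absorbance read at 490 nm. % inhibition computed relative to solvent control after blank subtraction.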

pIC50 (RAW264.7)	Compound	viability at 24 h, 100 µM [1]
4.76	COc1cc(C(=O)C[C@H]2C[C@@H](O)C[C@@H](c3ccc(O)c(OC)c3)O2)ccc1O	> 90%
< 4.30	COc1cc(C(=O)C[C@H]2C[C@H](O)C[C@@H](c3ccc(O)c(OC)c3)O2)ccc1O	> 90%
< 4.30	COc1cc(C[C@@H](O)[C@@H]2C[C@@H](O)[C@@H](c3ccc(O)c(OC)c3)[C@H](c3ccc(O)c(OC)c3)O2)ccc1O	> 90%
< 4.30	COc1cc(C[C@@H](O)[C@H]2C[C@H](O)[C@@H](c3ccc(O)c(OC)c3)[C@H](c3ccc(O)c(OC)c3)O2)ccc1O	> 90%
4.63	COc1cc(C[C@@H](O)[C@@H]2C[C@@H](O)[C@@H](c3cc(OC)c(O)c(OC)c3)[C@H](c3ccc(O)c(OC)c3)O2)ccc1O	> 90%

Second part, the molecule before the results:

Compound	pIC50 (RAW264.7)	viability at 24 h, 100 µM [1]
COc1cc(C[C@H](O)[C@@H]2C[C@@H](O)C[C@H](c3ccc(O)c(OC)c3)O2)ccc1O	< 4.30	> 90%
COc1cc(CC[C@H]2C[C@H](O)[C@@H](O)[C@@H](c3ccc(O)c(OC)c3)O2)ccc1O	4.66	> 90%
C[C@@H]1C[C@H]2[C@@H]3CCC4=CC(=O)C=C[C@]4(C)[C@@]3(F)[C@@H](O)C[C@]2(C)[C@@]1(O)C(=O)CO [DEXAMETHASONE]	4.49	
COc1cc(CC[C@H]2C[C@H](O)[C@H](O)[C@@H](c3ccc(O)c(OC)c3)O2)ccc1O	< 4.30	> 90%
COc1cc(C[C@H]2O[C@@H](CC(=O)c3ccc(O)c(OC)c3)C[C@H]2O)ccc1O	4.58	> 90%
